Screening data (PubChem)
Compounds with a hit are over-represented: about 4.4% of the library has one in this group of screens.
HSF1 inh: HSF1 inhibition. 0.77% of 300,000 active. AID 2098. activity change, negative = inhibition, % at 7.5 µM (by protocol). NIH3T3-HGL HSE-luciferase, MG132-induced, luminescence 8 h; hits give low values;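 active = more than half of replicate wells show activity change below -50%, luminescence cut by over half; inconclusive = some wells, but at most half, below -50%; inactive = no replicate well below -50%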;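 also: luciferase reports HSF-1 transcriptional activity via heat shock element; 0% = median of DMSO wells and -100% = zero luminescence signal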
HIF activator: HIF pathway transcriptional activation; U2OS HRE-luciferase reporter, luminescence; normalized: DMSO 0%, desferrioxamine 100%; activation, % at 7.5 µM (by protocol); 0.32% of 300,000 active; AID 1910;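 active = mean activation of at least 10% of the iron chelator positive control signal, with at least half of replicates also reaching 10%; inconclusive = mean and replicate majority disagree about reaching 10%; inactive = mean and most replicates under 10%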
T cruzi inh: T. cruzi replication inhibition | T. cruzi beta-gal in NIH3T3, luminescence, 90 h | inhibition, % (concentration not given with the values) | 1.4% of 300,000 active | AID 1885;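 active = mean inhibition across valid replicates above about 55%, limit read from the data; inconclusive = mean below that limit but half or more replicates reach it; inactive = mean below it, under half of replicates reach it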;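 also: signal also drops with host cell toxicity which is not excluded here; 0% = plate median of DMSO wells and 100% = zero luminescence signal; higher percent means less beta-gal luminescence so fewer parasites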
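Test system: β-gal T. cruzi (Tulahuen C4) inside NIH/3T3 cells / Quantity: 5,000 cells/well / Measured by: luminescence from GalScreen with 0.05% NP40, read after 60 min / Medium: DMEM plus 2% FBS / Measure: parasite load inhibition, % / Reagent: Tulahuen C4 trypomastigotes, 5000/well / Schedule: co-culture of at least 90 h after 3 h attachment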
Calb FLC: affects C. albicans growth with fluconazole; C. albicans CaCi-2 + fluconazole, Alamar Blue growth, 48 h; growth inhibition, % (test concentration not listed); 0.57% of 300,000 active; AID 1979;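 active = growth inhibition above about 58% in most replicates, limit read from the data, passing the limit was not always enough; inconclusive = exactly half the replicates above a set limit; inactive = most replicates below a set limit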;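 also: all wells also contain fluconazole at 8 µg/ml as a sub-toxic cotreatment; 0% = median of DMSO wells and 100% = median of geldanamycin control wells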
HSF-1 act: increases HSF-1 driven luciferase reporter signal | activation, % at 9 µM | 1.7% of 300,000 active | NIH3T3-HGL HSF-1 luciferase reporter, MG132, 8 h; 100% = twice DMSO control signal;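 active = mean replicate activation of at least 50% with a set share of replicates each reaching 50%; inconclusive = only one of those two conditions met; inactive = mean below 50% and too few replicates reaching it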;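 also: 0% = median of the neutral control wells and 100% = twice that signal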
* = called active by the depositor; ? = inconclusive; . = no result given.

SMILES	HSF1 inh	HIF activator	T cruzi inh	Calb FLC	HSF-1 act
O=C1c2ccccc2C(Nc2ccc3c(c2)OCCO3)N1c1ccccn1 (stereo not drawn)	-70*	1	27	1	-74
O=C(CSc1nc2[nH]ncc2c(=O)n1-c1ccc(Cl)c(Cl)c1)NCc1ccccc1Cl	16	-1	58*	30	4
C=CCSc1n[nH]c(-c2ccc(OCCC)cc2)n1	38	2	3	112*	27
COC(=O)c1cc(S(=O)(=O)NCCc2ccccc2)c[nH]1	-81*	0	-2	-5	-84
C(=C1/CCCC2=C1Nc1ncnn1C2c1ccccc1)/c1ccccc1 (stereo not drawn)	53	2	74*	-8	90*
Clc1ccc(CONc2ncnc3nonc23)c(Cl)c1	26	3	28	76*	17
Cc1nc(NC(=O)c2ccccc2)sc1-c1csc(NCc2ccccc2)n1	8	1	-10	11	9
O=C(NCCOCCNC(=O)OCc1ccccc1)OCc1ccccc1	12	-1	-1	-10	19
CCCCOC(=O)n1c(=O)oc2cc(S(=O)(=O)N3CCCCC3)ccc21	6	55*	-13	0	18
O=C(Nc1ccccc1Cl)c1ccc([N+](=O)[O-])o1	42	2	5	100*	?
COc1ccc(/C=C/C(=O)NCC(=O)N/N=C/c2cc(Br)ccc2OC)cc1	1	.	7	59	-4
CN(C)c1ccc(C(=O)/C=C/c2ccc(Br)cc2)cc1	30	1	6	1	?
O=C(CSc1ccccn1)c1ccc(F)cc1	12	.	-12	31	13
O=C(CSc1nnc(Cc2ccccc2)o1)N1CCCC1	-2	0	7	3	-15
CCC(CNc1cc(OC)cc2cccnc12)NC1CCCCC1 (stereo not drawn)	-76*	-11	41	-13	-80
CCCC[C@@H]1CNC(=O)C(=O)N1CC(C)(C)C	-4	0	-7	-11	-1
Cc1ccccc1OCC(O)CN1CCN(CCN2C(=O)c3cccc4cccc(c34)C2=O)CC1 (stereo not drawn)	14	0	56*	41	30
Cc1ccc(O)c(C(=O)c2cnc3c(c2)CN(CCC(C)C)C(=O)N3)c1	94	-2	4	4	120*
Cc1cc(-c2n[nH]c(=S)n2/N=C/C=C/c2ccccc2)n[nH]1	14	0	-16	-2	57*
O=C(CCN1C(=O)/C(=C/C=C/c2ccccc2)SC1=S)Nc1ccccn1	45	-1	19	-6	48
Cc1ccc(S(=O)(=O)N(C)c2ccc(OCC(=O)Nc3cccc(-n4cnnn4)c3C)cc2)cc1	2	0	4	0	-1
COc1ccc(CNc2ccc3c(c2)CCC3)cc1Br	4	3	47	-7	-20
CC(OC(=O)c1ccc2c(=O)n3c(nc2c1)CCCCC3)C(=O)Nc1ncc(Cl)cc1Cl (stereo not drawn)	-5	2	1	0	0
CCN(CC(=O)NCc1ccc(F)cc1)C(=O)c1cc2ccccc2o1	3	0	-2	-6	9
CC(=O)n1cc([C@H]2C=C(C(=O)N3CCN(Cc4ccc5c(c4)OCO5)CC3)O[C@@H](OCc3ccc(CO)cc3)C2)c2ccccc21	6	-3	56*	26	18
SMILES	HSF1 inh	HIF activator	T cruzi inh	Calb FLC	HSF-1 act
CCc1c(C#N)c(SCCC(=O)Nc2ccc(F)cc2)nc2c1C(=O)CC(C)(C)C2	5	0	56*	17	24
O=C(CCS(=O)(=O)c1ccccc1)OCc1ccc([N+](=O)[O-])cc1	-2	0	-7	28	3
COc1cccc(-c2nnc(NC(=O)c3cccc(F)c3)o2)c1	-15	0	50	7	-14
O=C(Nc1ccc(Cl)cc1)c1ccc2c(c1)OCO2	33	4	-12	-1	60*
CCC(C)(C)NC(=O)C(c1ccccn1)N(C(=O)c1csnn1)c1ccc(C)c(C)c1 (stereo not drawn)	20	4	-10	-1	38
Cc1cccc(/C=C/C(=O)c2ccc([N+](=O)[O-])o2)c1	31	2	41	7	?
O=C(NCCCNC(=O)c1ccccn1)c1ccc(Br)cc1	-9	0	2	-2	-13
Cc1nn(CC(=O)NC(C)C)c(C)c1[N+](=O)[O-]	-2	0	1	-7	-11
CCOC(=O)C1=C(C)NC(C)=C(C(=O)OCC)C1c1sccc1C	3	0	27	8	18
CCN(CC)c1ccc(/C=C/C(=O)c2cccnc2)cc1	0	0	6	93*	1
CC(O)CNc1nc(Cl)c(C#N)s1 (stereo not drawn)	1	0	-17	4	4
Cc1[nH]c2ccccc2c1CCNC(=O)c1ccc2c(c1[N+](=O)[O-])C(=O)c1ccccc1C2=O	23	0	18	33	58*
COC(=O)C[N+](C)(C)C/C=C\c1ccccc1	0	0	-7	-1	12
Cn1nnc(-c2ccc(OCc3ccccc3F)cc2)n1	23	1	2	-5	56*
O=C1NC(=O)/C(=C/c2ccc(OS(=O)(=O)c3ccc(F)cc3F)cc2)N1	-1	41*	-3	8	-2
O=C(Nc1ccc(NC(=O)c2ccco2)c(Cl)c1)c1ccccc1	12	0	-6	7	31
CCc1sc(C(=O)NCCCN2CCCC2=O)cc1Br	-5	0	-8	-2	-14
c1ccc2c(c1)OCC(CNc1ncnc3sccc13)O2 (stereo not drawn)	7	1	-72	80*	-1
O=C1CC(c2ccccc2)n2nc(NC(=O)c3ccccc3)nc2N1 (stereo not drawn)	13	0	-16	-15	64*
CC1CCCN(C(=S)Nc2ccc(Nc3ccccc3)cc2)C1 (stereo not drawn)	61	2	2	-13	93*
COc1ccc(OCCOC(=O)c2cccs2)cc1	18	2	-3	?	63*
Clc1cccc(C[n+]2cc(-c3ccccc3)n3c2CCC3)c1	-11	0	64*	-2	-21
COc1cccc(/C=C/C(=O)c2ccc(NC3=NCCCS3)cc2)c1	5	2	45	-6	12
Nc1nonc1-n1nnc(C(=O)N/N=C/c2cc(Cl)ccc2O)c1CN1CCCCCC1	-2	2	56*	101*	9
